Reference: ChEMBL document CHEMBL1123184, “Thromboxane synthetase inhibitors and antihypertensive agents. 2. N-[(1H-imidazol-1-yl)alkyl]-1H-isoindole-1,3(2H)-diones and N-[(1H-1,2,4-triazol-1-yl)alkyl]-1H-isoindole-1,3(2H)-diones as unique antihypertensive agents” (J Med Chem, 1986)
Values belong to the molecule of their own block, whether it stands above or below them. The source made the active and inactive calls.

Experiments:
[1] = target: T1, Thromboxane-A synthase (Rattus norvegicus) (UniProt P49430); assay: Inhibition of thromboxane formation (thromboxane synthetase) in platelets at 10e-4 M; assay type: functional
T1 sequence (whole entry): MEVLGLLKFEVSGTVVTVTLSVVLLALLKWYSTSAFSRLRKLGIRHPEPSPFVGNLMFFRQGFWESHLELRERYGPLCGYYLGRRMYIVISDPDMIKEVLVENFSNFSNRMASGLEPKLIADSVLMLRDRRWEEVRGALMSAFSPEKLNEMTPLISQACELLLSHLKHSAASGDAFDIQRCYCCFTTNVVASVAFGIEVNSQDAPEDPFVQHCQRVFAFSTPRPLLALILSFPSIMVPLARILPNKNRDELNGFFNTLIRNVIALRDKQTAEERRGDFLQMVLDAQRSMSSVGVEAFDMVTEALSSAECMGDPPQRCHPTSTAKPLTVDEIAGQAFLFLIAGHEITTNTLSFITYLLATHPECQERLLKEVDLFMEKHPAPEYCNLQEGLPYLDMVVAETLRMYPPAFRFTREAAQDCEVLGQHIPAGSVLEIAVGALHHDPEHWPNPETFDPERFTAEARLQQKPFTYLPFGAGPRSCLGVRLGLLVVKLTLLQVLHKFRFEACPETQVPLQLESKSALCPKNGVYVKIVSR
Procedure, shortened: (§1)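 SHR washed platelets (4.5–6.0 × 10^4/μL, Krebs phosphate pH 7.4) incubated 10 min at 37 °C with compound at 10^-4 M. Reaction stopped with citric acid on ice. TXB2 quantified by RIA, boiled-control blank subtracted, and percent inhibition of TXB2 formation calculated. Number of determinations given per value.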

[2] = test system: Rattus norvegicus; assay: Compound was tested for the antihypertensive activity in rats, after peroral administration of 100 mg/kg; I=Inactive; assay type: functional, organism-based; set-up: dose 100 mg/kg
Procedure, shortened: (§2)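 Male 16-week-old Okamoto SHR (mean arterial pressure 170 ± 1.5 mmHg). Compound suspended in 2% preboiled starch (50 mg/mL) and given by gavage at 100 mg/kg, with 0.9% NaCl load 25 mL/kg. Second identical dose without saline 24 h later. Mean arterial pressure read 28 h after first dose. Active: one rat ≤116 mmHg or mean of two ≤122 mmHg.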

[3] = test system: Rattus norvegicus; assay: Compound was tested for the antihypertensive activity in rats, after peroral administration of 100 mg/kg for 2 days (no. of rats=2); A=Active; assay type: functional, organism-based; set-up: dose 100 mg/kg; procedure, shortened: as §2
[4] = target: T1, Thromboxane-A synthase (Rattus norvegicus); assay: Inhibition of thromboxane formation in platelets at a concentration of 10e-4 M; assay type: functional; procedure, shortened: as §1
[5] = test system: Rattus norvegicus; assay: Compound was tested for the antihypertensive activity in rats, after peroral administration of 100 mg/kg for 2 days (no. of rats=4); I=Inactive; assay type: functional, organism-based; set-up: dose 100 mg/kg; procedure, shortened: as §2
[6] = test system: Rattus norvegicus; assay: Compound was tested for the antihypertensive activity in rats, after peroral administration of 100 mg/kg for 2 days (no. of rats=3); I=Inactive; assay type: functional, organism-based; set-up: dose 100 mg/kg; procedure, shortened: as §2
[7] = test system: Rattus norvegicus; assay: Compound was tested for the antihypertensive activity in rats, after peroral administration of 100 mg/kg for 2 days (no. of rats=2); I=Inactive; assay type: functional, organism-based; set-up: dose 100 mg/kg; procedure, shortened: as §2
[8] = target: T2, Thromboxane-A synthase (Rattus norvegicus, UniProt P49430); assay: (§3) Compound was tested for the inhibition of thromboxane synthetase
T2 sequence (P49430 whole entry): T1 sequence (whole entry)
Procedure, shortened: (§4)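 Washed platelets from urethan-anesthetized SHR aged 19–24 weeks, in oxygenated Krebs phosphate buffer pH 7.4 at (4.5–6.0) × 10^4 platelets/μL. Incubated 10 min at 37 °C with compound, stopped with citric acid on ice. TXB2 measured by RIA; boiled-sample blank subtracted. IC50 read from percent inhibition vs log concentration plot; duplicate measurements.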

[9] = target: T2, Thromboxane-A synthase; assay: as §3; assay type: functional; procedure, shortened: as §4
[10] = test system: Rattus norvegicus; assay: Compound was tested for the antihypertensive activity in rats, after peroral administration of 100 mg/kg; A=Active; assay type: functional, organism-based; set-up: dose 100 mg/kg; procedure, shortened: as §2
[11] = test system: Rattus norvegicus; assay: Compound was tested for the antihypertensive activity in rats, after peroral administration of 100 mg/kg for 2 days (no. of rats=3); A=Active; assay type: functional, organism-based; set-up: dose 100 mg/kg; procedure, shortened: as §2
[12] = test system: Rattus norvegicus; assay: Compound was tested for the antihypertensive activity in rats, after peroral administration of 100 mg/kg for 2 days (no. of rats=2); a=Active; assay type: functional, organism-based; set-up: dose 100 mg/kg; procedure, shortened: as §2

SMILES: O=C1c2ccc(Cl)c(Cl)c2C(=O)N1CCCCn1ccnc1
inhibition [1]: 100% | Activity [2]: inactive

SMILES: O=C1c2ccccc2C(=O)N1CCCCCn1cncn1
Activity [3]: Active | inhibition [4]: 79%

SMILES: Cc1nccn1CCCCN1C(=O)c2ccccc2C1=O
Activity [5]: inactive | inhibition [4]: 22%

SMILES: Cc1cccc2c1C(=O)N(CCCn1ccnc1)C2=O
Activity [6]: inactive | IC50 [8]: 4000 nM | inhibition [4]: 100%

SMILES: O=C1c2ccccc2C(=O)N1CCCCn1ccnc1-c1ccccc1
Activity [6]: inactive | inhibition [4]: 57%

SMILES: O=C1c2ccccc2C(=O)N1CCCCCCCCCCn1ccnc1
inhibition [1]: 92% | Activity [2]: inactive | IC50 [9]: 100 nM

SMILES: O=C1c2cccc(Cl)c2C(=O)N1CCCCn1ccnc1
inhibition [1]: 100% | Activity [10]: Active

SMILES: O=C1c2ccccc2C(=O)N1CC#CCn1ccnc1
inhibition [1]: 100% | Activity [10]: Active

SMILES: CC(CCn1ccnc1)N1C(=O)c2cccc(Br)c2C1=O (stereo unspecified)
inhibition [1]: 89% | Activity [2]: inactive

SMILES: CCc1nccn1CCCCN1C(=O)c2ccccc2C1=O
Activity [7]: inactive | inhibition [4]: 65%

SMILES: Cc1cn(CCCN2C(=O)c3ccccc3C2=O)cn1
Activity [7]: inactive | inhibition [4]: 68%

SMILES: O=C1c2ccc(Cl)c(Cl)c2C(=O)N1CCCn1cncn1
inhibition [1]: 73% | Activity [2]: inactive

SMILES: O=C1c2ccccc2C(=O)N1CCCn1cncn1
Activity [3]: Active | inhibition [4]: 64%

SMILES: O=C1c2ccccc2C(=O)N1CCCCCCn1ccnc1
inhibition [1]: 100% | IC50 [9]: 1500 nM | Activity [10]: Active

SMILES: Cc1cccc2c1C(=O)N(CCCCn1ccnc1)C2=O
IC50 [8]: 2000 nM | Activity [3]: Active | inhibition [4]: 100%

SMILES: O=C1c2cccc(Cl)c2C(=O)N1CCCn1ccnc1
inhibition [1]: 92% | Activity [10]: Active

SMILES: O=C1c2cccc(Br)c2C(=O)N1CCCCn1ccnc1
inhibition [1]: 100% | IC50 [9]: 1000 nM | Activity [10]: Active

SMILES: O=C1c2ccccc2C(=O)N1CCCCCCCCn1ccnc1
inhibition [1]: 100% | Activity [2]: inactive | IC50 [9]: 200 nM

SMILES: CC(CCn1cncn1)N1C(=O)c2ccccc2C1=O (stereo unspecified)
Activity [5]: inactive | inhibition [4]: 47%

SMILES: O=C1c2cccc(Br)c2C(=O)N1CCCn1cncn1
inhibition [1]: 76% | Activity [2]: inactive

SMILES: O=C1c2ccccc2C(=O)N1CCCCn1cncn1
inhibition [4]: 70%

SMILES: CC(CCn1ccnc1)N1C(=O)c2ccccc2C1=O (stereo unspecified)
Activity [11]: Active | inhibition [4]: 94%

SMILES: Cc1nccn1CCCN1C(=O)c2ccccc2C1=O
Activity [7]: inactive | inhibition [4]: 36%

Continued, in another order:

inhibition [4]: 86%
SMILES: Cc1cn(CCCCN2C(=O)c3ccccc3C2=O)cn1
Activity [6]: inactive

inhibition [4]: 0%
SMILES: CCc1nccn1CCCN1C(=O)c2ccccc2C1=O
Activity [7]: inactive

inhibition [1]: 87% | IC50 [9]: 600 nM
SMILES: O=C1c2cccc(Br)c2C(=O)N1CCCCCn1ccnc1
Activity [2]: inactive

inhibition [4]: 85%
SMILES: O=C1c2ccccc2C(=O)N1C/C=C/Cn1ccnc1
Activity [3]: Active

IC50 [8]: 5000 nM | inhibition [4]: 94%
SMILES: O=C1c2ccccc2C(=O)N1CCCn1ccnc1
Activity [3]: Active

inhibition [4]: 20%
SMILES: O=C1c2ccccc2C(=O)N1CCn1ccnc1
Activity [3]: Active

inhibition [1]: 100% | IC50 [9]: 400 nM
SMILES: O=C1c2ccc(Cl)c(Cl)c2C(=O)N1CCCn1ccnc1
Activity [2]: inactive

IC50 [8]: 2000 nM | inhibition [4]: 99%
SMILES: O=C1c2ccccc2C(=O)N1CCCCn1ccnc1
Activity [3]: Active

inhibition [4]: 0%
SMILES: O=C1c2ccccc2C(=O)N1CCn1cncn1
Activity [12]: Active

IC50 [8]: 6000 nM | inhibition [4]: 92%
SMILES: O=C1c2ccccc2C(=O)N1CCCCCn1ccnc1
Activity [3]: Active
